Measured values: ChEMBL document CHEMBL4680134, “Structural optimization of natural product nordihydroguaretic acid to discover novel analogues as AcrB inhibitors” (Eur J Med Chem, 2020)

How the values were obtained:
[1] = molecular target: T1, Multidrug efflux pump subunit AcrB (Escherichia coli (strain K12)) (UniProt P31224); test: Inhibition of AcrB in Escherichia coli BW25113 assessed as potentiation of rifampicin induced antibacterial activity by measuring rifampicin MIC at 16 ug/ml measured after 18 hrs by checkerboard titration method (reference value: 16 ug/ml); conditions: dose 16.0 µg/ml
T1 sequence (whole entry): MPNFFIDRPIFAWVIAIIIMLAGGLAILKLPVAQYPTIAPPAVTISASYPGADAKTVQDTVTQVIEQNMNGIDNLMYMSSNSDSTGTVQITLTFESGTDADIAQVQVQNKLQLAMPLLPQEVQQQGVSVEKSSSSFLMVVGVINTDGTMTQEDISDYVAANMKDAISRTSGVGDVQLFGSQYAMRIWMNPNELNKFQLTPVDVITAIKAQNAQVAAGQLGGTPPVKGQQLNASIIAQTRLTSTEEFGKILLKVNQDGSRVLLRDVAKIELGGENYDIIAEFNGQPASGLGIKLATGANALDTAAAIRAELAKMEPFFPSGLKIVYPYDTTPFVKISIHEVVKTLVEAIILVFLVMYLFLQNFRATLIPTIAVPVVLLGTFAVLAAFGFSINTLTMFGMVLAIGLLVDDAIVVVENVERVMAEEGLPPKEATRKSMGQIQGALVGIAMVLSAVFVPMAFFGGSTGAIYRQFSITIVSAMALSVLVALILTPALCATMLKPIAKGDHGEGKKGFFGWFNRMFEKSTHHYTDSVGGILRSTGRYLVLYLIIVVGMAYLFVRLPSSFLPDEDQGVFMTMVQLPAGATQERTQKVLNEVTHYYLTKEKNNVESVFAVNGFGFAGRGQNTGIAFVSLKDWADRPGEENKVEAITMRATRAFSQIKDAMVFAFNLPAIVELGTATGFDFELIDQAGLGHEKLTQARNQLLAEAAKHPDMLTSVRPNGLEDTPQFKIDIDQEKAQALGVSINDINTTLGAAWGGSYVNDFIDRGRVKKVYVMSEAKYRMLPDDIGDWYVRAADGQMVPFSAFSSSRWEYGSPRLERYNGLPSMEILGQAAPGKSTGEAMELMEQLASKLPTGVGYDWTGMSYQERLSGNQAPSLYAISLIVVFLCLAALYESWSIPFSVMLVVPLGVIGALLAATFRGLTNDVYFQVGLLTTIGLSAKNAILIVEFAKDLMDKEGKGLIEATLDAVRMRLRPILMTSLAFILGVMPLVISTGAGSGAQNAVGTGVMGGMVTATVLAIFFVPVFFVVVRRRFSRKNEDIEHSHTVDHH

[2] = molecular target: T1, Multidrug efflux pump subunit AcrB (Escherichia coli (strain K12)); test: Inhibition of AcrB in Escherichia coli BW25113 assessed as potentiation of chloramphenicol induced antibacterial activity by measuring chloramphenicol MIC at 128 ug/ml measured after 18 hrs by checkerboard titration method (reference value: 8 ug/ml); conditions: dose 128.0 µg/ml
[3] = molecular target: T1, Multidrug efflux pump subunit AcrB (Escherichia coli (strain K12)); test: Inhibition of AcrB in Escherichia coli BW25113 assessed as potentiation of chloramphenicol induced antibacterial activity by measuring chloramphenicol MIC at 16 ug/ml measured after 18 hrs by checkerboard titration method (reference value: 8 ug/ml); conditions: dose 16.0 µg/ml
[4] = molecular target: T1, Multidrug efflux pump subunit AcrB (Escherichia coli (strain K12)); test: Inhibition of AcrB in Escherichia coli BW25113 assessed as potentiation of erythromycin induced antibacterial activity by measuring erythromycin MIC at 64 ug/ml measured after 18 hrs by checkerboard titration method (reference value: 64 ug/ml); conditions: dose 64.0 µg/ml
[5] = Growth inhibition of Escherichia coli harboring AcrB deletion mutant at 64 ug/ml after 18 hrs by broth microdilution assay; conditions: dose 64 µg/ml
Outline: (§1)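 MIC determined by 96-well broth microdilution in E. coli BW25113 expressing AcrB ((+)AcrB) and an isogenic acrB-deleted strain ((-)AcrB). Used to set the compound concentrations for synergy testing that produce no direct antibacterial effect.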

[6] = molecular target: T1, Multidrug efflux pump subunit AcrB (Escherichia coli (strain K12)); test: Inhibition of AcrB in Escherichia coli BW25113 assessed as potentiation of erythromycin induced antibacterial activity by measuring erythromycin MIC at 32 ug/ml measured after 18 hrs by checkerboard titration method (reference value: 64 ug/ml); conditions: dose 32.0 µg/ml
[7] = molecular target: T1, Multidrug efflux pump subunit AcrB (Escherichia coli (strain K12)); test: Inhibition of AcrB in Escherichia coli BW25113 assessed as potentiation of tetraphenylphosphonium induced antibacterial activity by measuring tetraphenylphosphonium MIC at 64 ug/ml measured after 18 hrs by checkerboard titration method (reference value: 1024 ug/ml); conditions: dose 64.0 µg/ml
[8] = molecular target: T1, Multidrug efflux pump subunit AcrB (Escherichia coli (strain K12)); test: Inhibition of AcrB in Escherichia coli BW25113 assessed as potentiation of erythromycin induced antibacterial activity by measuring erythromycin MIC at 16 ug/ml measured after 18 hrs by checkerboard titration method (reference value: 64 ug/ml); conditions: dose 16.0 µg/ml
[9] = molecular target: T1, Multidrug efflux pump subunit AcrB (Escherichia coli (strain K12)); test: Inhibition of AcrB in Escherichia coli BW25113 assessed as potentiation of tetraphenylphosphonium induced antibacterial activity by measuring tetraphenylphosphonium MIC at 128 ug/ml measured after 18 hrs by checkerboard titration method (reference value: 1024 ug/ml); conditions: dose 128.0 µg/ml
[10] = molecular target: T1, Multidrug efflux pump subunit AcrB (Escherichia coli (strain K12)); test: Inhibition of AcrB in Escherichia coli BW25113 assessed as potentiation of erythromycin induced antibacterial activity by measuring erythromycin MIC at 128 ug/ml measured after 18 hrs by checkerboard titration method (reference value: 64 ug/ml); conditions: dose 128.0 µg/ml
[11] = molecular target: T1, Multidrug efflux pump subunit AcrB (Escherichia coli (strain K12)); test: Inhibition of AcrB in Escherichia coli BW25113 assessed as potentiation of rifampicin induced antibacterial activity by measuring rifampicin MIC at 64 ug/ml measured after 18 hrs by checkerboard titration method (reference value: 16 ug/ml); conditions: dose 64.0 µg/ml
[12] = molecular target: T1, Multidrug efflux pump subunit AcrB (Escherichia coli (strain K12)); test: Inhibition of AcrB in Escherichia coli BW25113 assessed as potentiation of chloramphenicol induced antibacterial activity by measuring chloramphenicol MIC at 64 ug/ml measured after 18 hrs by checkerboard titration method (reference value: 8 ug/ml); conditions: dose 64.0 µg/ml
[13] = Growth inhibition of Escherichia coli BW25113 expressing AcrB at 512 ug/ml after 18 hrs by broth microdilution assay; conditions: dose 512 µg/ml; outline: as §1
[14] = molecular target: T1, Multidrug efflux pump subunit AcrB (Escherichia coli (strain K12)); test: Inhibition of AcrB in Escherichia coli BW25113 assessed as potentiation of tetraphenylphosphonium induced antibacterial activity by measuring tetraphenylphosphonium MIC at 32 ug/ml measured after 18 hrs by checkerboard titration method (reference value: 1024 ug/ml); conditions: dose 32.0 µg/ml
[15] = molecular target: T1, Multidrug efflux pump subunit AcrB (Escherichia coli (strain K12)); test: Inhibition of AcrB in Escherichia coli BW25113 assessed as potentiation of levofloxacin induced antibacterial activity by measuring levofloxacin MIC at 128 ug/ml measured after 18 hrs by checkerboard titration method (reference value: 0.06 ug/ml); conditions: dose 128.0 µg/ml
[16] = molecular target: T1, Multidrug efflux pump subunit AcrB (Escherichia coli (strain K12)); test: Inhibition of AcrB in Escherichia coli BW25113 assessed as potentiation of rifampicin induced antibacterial activity by measuring rifampicin MIC at 128 ug/ml measured after 18 hrs by checkerboard titration method (reference value: 16 ug/ml); conditions: dose 128.0 µg/ml

Compound	MIC [1] [µg/mL]	MIC [2] [µg/mL]	MIC [3] [µg/mL]	MIC [4] [µg/mL]	MIC [6] [µg/mL]	MIC [7] [µg/mL]	MIC [8] [µg/mL]	MIC [9] [µg/mL]	MIC [10] [µg/mL]	MIC [11] [µg/mL]	MIC [12] [µg/mL]	MIC [14] [µg/mL]	MIC [15] [µg/mL]	MIC [16] [µg/mL]	growth inhibition (GI) [5]	growth inhibition (GI) [13]
O=C(NCCc1ccc(O)c(O)c1)c1ccc(O)c(O)c1	16	2	4	32	32	512	64	512	32	16	2	512	0.06	16	Non-Toxic	Non-Toxic
O=C(NCCc1ccc(O)c(O)c1)c1ccc(C(F)(F)F)cc1	16	8	8	64	64	1020	64	1020	64	16	8	1020	0.03	16	Non-Toxic	Non-Toxic
Nc1cc(N)cc(C(=O)NCCc2ccc(O)c(O)c2)c1	16	8	8	32	32	512	64	512	32	16	8	512	0.06	16	Non-Toxic	Non-Toxic
O=C(NCCc1ccc(O)c(O)c1)c1cc(O)c(O)c(O)c1	16	2	4	16	32	512	32	256	16	16	4	512	0.03	16	Non-Toxic	Non-Toxic

The remaining compounds from weak to strong by MIC [1], led by results:

MIC [1] [µg/mL]	MIC [2] [µg/mL]	MIC [3] [µg/mL]	MIC [4] [µg/mL]	MIC [6] [µg/mL]	MIC [7] [µg/mL]	MIC [8] [µg/mL]	MIC [9] [µg/mL]	MIC [10] [µg/mL]	MIC [11] [µg/mL]	MIC [12] [µg/mL]	MIC [14] [µg/mL]	MIC [15] [µg/mL]	MIC [16] [µg/mL]	Compound	growth inhibition (GI) [5]	growth inhibition (GI) [13]
16	4	8	64	64	512	64	512	64	16	4	512	0.06	16	Oc1ccc(CCCCc2ccccc2O)cc1O	Non-Toxic	Non-Toxic
16	4	8	64	64	1020	64	512	32	16	4	1020	0.06	16	Nc1ccccc1C(=O)NCCc1ccc(O)c(O)c1	Non-Toxic	Non-Toxic
16	2	4	32	32	1020	64	512	16	16	4	1020	0.06	16	Nc1ccc(C(=O)NCCc2ccc(O)c(O)c2)cc1	Non-Toxic	Non-Toxic
